Experimental data published in ChEMBL document CHEMBL1138680, “Phenoxyphenyl pyridines as novel state-dependent, high-potency sodium channel inhibitors” (J Med Chem, 2004).

How the values were obtained:
Rattus norvegicus [1] = species on record: Rattus norvegicus; assay: Inhibition of native TTX-R sodium currents in acutely dissociated rat dorsal root ganglion (DRG); format: functional
Method in brief: (§1)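 Acutely dissociated neurons from newborn Sprague Dawley rat pups were plated on poly-D-lysine and recorded for up to two weeks. The HEK-293 fractional-response protocol was used, but with a 1-s depolarizing prepulse and a 5-ms hyperpolarizing gap. Fractional responses were collected at three or more concentrations per drug. Ki came from a logistic fit of the partial concentration–inhibition curves.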

Rattus norvegicus [2] = species on record: Rattus norvegicus; assay: Inhibition of native TTX-S sodium currents in acutely dissociated rat dorsal root ganglion (DRG); format: functional; method in brief: as §1
[3] = Ratio between Kr to Ki; format: functional
[4] = molecular target: Sodium channel protein type 2 subunit alpha, Nav1.2 (Rattus norvegicus) (UniProt P04775); assay: Dissociation constant for binding to resting state of rat brain NaIIa (rNav1.2) -B2 cell line stably expressed in HEK293 Cells
[5] = molecular target: Sodium channel protein type 2 subunit alpha (Rattus norvegicus) (UniProt P04775); assay: Dissociation constant for binding to inactivated state of rat brain NaIIa (rNav1.2) -B2 cell line stably expressed in HEK293 Cells

SMILES | Ratio [3] | Inhibition activity (Rattus norvegicus [1]) | Inhibition activity (Rattus norvegicus [2]) | kR [4] | Ki [5]
NC(=O)N1c2ccccc2C=Cc2ccccc21 [CARBAMAZEPINE] | – | 111 µM | 28 µM | – | –
NC(=O)c1cccnc1-c1ccc(Oc2ccc(F)cc2)cc1 | 5 | – | – | 63.7 µM | 13400 nM
NC(=O)N/N=C/c1ccc(Oc2ccc(F)cc2)cc1 | 100 | 0.26 µM | 0.25 µM | 34 µM | 350 nM
NC(=O)c1cccc(-c2ccc(Oc3ccc(F)cc3)cc2)n1 | 252 | 0.27 µM | 0.1 µM | 24.2 µM | 90 nM
NC(=O)c1ccc(-c2ccc(Oc3ccc(F)cc3)cc2)nc1 | – | – | – | – | 3750 nM
COc1cc(C(=O)NCCN(C)C)nc(-c2ccc(Oc3ccc(F)cc3)cc2)c1 | 90 | 1.56 µM | 0.18 µM | 23 µM | 250 nM
Nc1nnc(-c2cccc(Cl)c2Cl)c(N)n1 [LAMOTRIGINE] | – | 103 µM | 38.4 µM | – | –
NC(=O)c1ccnc(-c2ccc(Oc3ccc(F)cc3)cc2)c1 | – | – | – | – | 2640 nM

Continued, in another order:

Ratio [3] | SMILES | Inhibition activity (Rattus norvegicus [1]) | Inhibition activity (Rattus norvegicus [2]) | kR [4] | Ki [5]
154 | O=C(NCCN1CCCCC1)c1cccc(-c2ccc(Oc3ccc(F)cc3)cc2)n1 | 0.06 µM | – | 4.3 µM | 20 nM
180 | O=C(NCCN1CCCCC1)c1ccc(-c2ccc(Oc3ccc(F)cc3)cc2)nc1 | 1.56 µM | 1 µM | 107 µM | 590 nM
94 | NC(=O)c1cc(N2CCOCC2)cc(-c2ccc(Oc3ccc(F)cc3)cc2)n1 | 0.1 µM | 0.06 µM | 11.6 µM | 120 nM
24 | COc1cc(C(N)=O)nc(-c2ccc(Oc3ccc(F)cc3)cc2)c1 | – | – | 87.7 µM | 360 nM
122 | Cc1cc(N(C)C)cc(-c2ccc(Oc3ccc(F)cc3)cc2)n1 | 0.34 µM | 0.53 µM | 47.1 µM | 386 nM
68 | O=C(NCCN1CCCCC1)c1cncc(-c2ccc(Oc3ccc(F)cc3)cc2)c1 | – | – | 10.5 µM | 150 nM
362 | Cc1cc(OCCN2CCCCC2)cc(-c2ccc(Oc3ccc(F)cc3)cc2)n1 | 0.08 µM | 0.14 µM | 63.4 µM | 170 nM
